Measurements collected from several papers.
Protocols differ between the studies behind these lines.
Target: STE20-like serine/threonine-protein kinase (SLK, Homo sapiens, UniProt Q9H2G2)

Compound	read-out	action	method	cells	concentration	quantity	value
CN1CC(Oc2cnc(C#N)cc2-c2ccn3nc(NC(=O)C4CC4)cc3c2)C1	enzyme activity	inhibitor			1 µM	inhibition	7%
CO[C@@H](C)c1c(Nc2ccc([C@H](N(C)C(=O)C3CCS(=O)(=O)CC3)C(F)(F)F)cc2)cnc2cc(Cl)nn12	cell-free assay		competition with immobilised ligand		1 µM	remaining binding	81%
CS(=O)(=O)CCNCc1ccc(-c2ccc3ncnc(Nc4ccc(OCc5cccc(F)c5)c(Cl)c4)c3c2)o1	cell-free assay				0.5 µM	remaining signal	85.1%
CCS(=O)(=O)c1cc2cc(C[C@](O)(CC(C)(C)c3ccc(F)cc3C(N)=O)C(F)(F)F)[nH]c2cn1	cell-free assay		competition with immobilised ligand		1 µM	remaining binding	100%
Cn1c2c(c3ccc(Cl)c(Cl)c31)C(C#N)C(C)(C)NC2=O (stereo not shown)	thermal stability		DSF		10 µM	ΔTm	-0.1 °C
Nc1ncnc2occ(-c3ccc(NC(=O)Nc4cc(C(F)(F)F)ccc4F)cc3)c12	cell-free assay	inhibitor			20 µM	remaining signal	0.05%
CNC(=O)Nc1ccc2c(c1)CC[C@@]21OC(=O)N(CC(=O)N(Cc2ccc(F)cc2)[C@@H](C)C(F)(F)F)C1=O	cell-free assay		competition with immobilised ligand		1 µM	remaining binding	82%
O=C1Nc2ccc(Cl)cc2C1=Cc1cc(Cl)c(O)c(Cl)c1	cell-free assay				0.5 µM	remaining signal	95.3%
Cc1sc(C(=O)NC2COC2)cc1-n1cc(NC(=O)Nc2c(F)cccc2Cl)cn1	enzyme activity	inhibitor			10 µM	remaining activity	99.7%
O=C1NC(=O)c2cc(Nc3ccc(F)cc3)c(Nc3ccc(F)cc3)cc21	cell-free assay				0.5 µM	remaining signal	65.5%
Cc1c[nH]c2nccc(Oc3c(F)cc(Nc4cc(Cl)nc(N)n4)cc3F)c12	cell-free assay		competition with immobilised ligand		0.1 µM	remaining binding	97%
Cn1c2c(c3ccccc31)C(C#N)C(C)(C)NC2=O (stereo not shown)	thermal stability		DSF		10 µM	ΔTm	-0.1 °C
CCN1CCN(Cc2ccc(NC(=O)c3ccc(C)c(Oc4ccnc5[nH]ccc45)c3)cc2C(F)(F)F)CC1	target engagement in cells	inhibitor	chemoproteomics	Huh-7	10 µM	inhibition	-24.5%
O=C1NC(c2ccccn2)Sc2ccccc21 (stereo not shown)	cell-free assay		competition with immobilised ligand		1 µM	remaining binding	76%
CCN1CCC2(CC1)NC(=O)c1c(c3ccc(Cl)c(Cl)c3n1C)C2C#N (racemic)	thermal stability		DSF		10 µM	ΔTm	0.1 °C
CC(C)(O)[C@H]1CC[C@H](Nc2ccc3ncc(-c4cccc(C(F)(F)F)c4)n3n2)CC1	enzyme activity	inhibitor			1 µM	remaining activity	71.5%
CC(=O)C1=C(C)N(c2cccc(C(F)(F)F)c2)C(=O)N[C@@H]1c1ccc(C#N)nc1	cell-free assay		competition with immobilised ligand		1 µM	remaining binding	98.4%
Cn1c2c(c3ccc(Cl)c(Cl)c31)C(C#N)C1(CCNCC1)NC2=O (racemic)	thermal stability		DSF		10 µM	ΔTm	-0.1 °C
N#CCCc1ccc2c(c1)-c1[nH]c3ccc([N+](=O)[O-])cc3c1CC(=O)N2	cell-free assay				0.5 µM	remaining signal	87.2%
O=C(Nc1cnn(-c2csc(C(=O)NC3COC3)c2)c1)Nc1c(F)cccc1Cl	enzyme activity	inhibitor			5 µM	remaining activity	95%
Cc1ccc(Nc2nccc(N(C)c3ccc4c(C)n(C)nc4c3)n2)cc1S(N)(=O)=O	enzyme activity	inhibitor			0.5 µM	remaining activity	84.9%
CC(C)(C)c1nc2c(s1)c1nc(N)ncc1c1ccc(NS(=O)(=O)c3c(F)cccc3F)c(F)c12	enzyme activity	inhibitor	radiometric		1 µM	remaining activity	95%
CN1CCC2(CC1)NC(=O)c1c(c3ccc(Cl)c(Cl)c3n1C)C2C#N (racemic)	thermal stability		DSF		10 µM	ΔTm	-0.5 °C
Nc1cnc(N2CCc3cc(S(=O)(=O)Nc4c(F)cc(Cl)cc4F)cc(N4CCCC4=O)c32)nc1	cell-free assay		competition with immobilised ligand		1 µM	remaining binding	100%
COc1cc(-c2cc(-c3ccc(N4CCNCC4)cc3)cnc2C)cc(OC)c1OC	enzyme activity	inhibitor			0.1 µM	inhibition	12%
